The full list was thinned out, with hits kept by preference.
DTT redox prof: compounds producing H2O2 with reducing agent – biochemical, NIH compound library profiling, artefact control for MLSCN library redox annotation, primary screen | DTT-dependent redox cycling H2O2, phenol red/HRP absorbance; 100% = 100 µM peroxide control, 0% = buffer | activation, % at 10 µM | actives 0.03% (n = 200,000) | AID 878;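 active means activation of at least 50% relative to the plate's high and low controls in the primary single-dose screen; inactive means activation below 50%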;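 further: compound incubated with DTT at 0.8 mM final as the reducing agent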
Lmaj promast: inhibitors of Leishmania major promastigote growth; Leishmania major promastigotes, resazurin fluorescence viability; inhibition, % at 10 µM; actives 9% (n = 200,000);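 further: promastigotes grown with compound for 44 hours at 28 °C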
PfGluPho inh: PfG6PD (Plasmodium falciparum) enzyme inhibition. PfGluPho enzyme, NADPH resazurin-diaphorase fluorescence. inhibition, % at 20 µM. actives 0.78% (n = 350,000). AID 504690;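 active means inhibition reaching at least a set limit at 20 µM in the primary screen, cut at about 59% in these data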;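 further: 0% = DMSO wells with substrate and 100% = DMSO wells lacking glucose-6-phosphate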
G6PDH counter: inhibits Leuconostoc G6PDH, flagging false hits in G6PDH-based assays; inhibition, % at 5 µM; actives 0.12% (n = 200,000); AID 1020; Purified L. mesenteroides G6PDH, diaphorase/resazurin coupled fluorescence, 45 min
Diaph act CS: activates diaphorase or chemically reduces, flagging diaphorase assay artifacts; Diaphorase/resazurin coupled assay, resorufin fluorescence, 16 min; stronger effect = higher value; 1 = vehicle wells, 0 = NADH-free wells; actives 0.005% (n = 190,000); AID 1229; activation factor at 20 µM;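 active means diaphorase activity raised at least twofold by the compound at 20 µM; inactive means activation factor below 2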
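Test system: Clostridium kluyveri diaphorase, purified enzyme. Buffer or medium: 50 mM HEPES pH 7.4 buffer plus MgCl2 and Tween 20. Also added: 0.114 mM NADH and 0.1 mM resazurin, final amounts. Dosing: compound 20 µM once, DMSO 1%. Schedule: 16 min enzyme reaction, ambient temperature. Detection: fluorescence of resorufin, 544 nm excitation, 590 nm emission.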
Diaphorase inh: diaphorase inhibition or chemical oxidation counter-screen; diaphorase resazurin-to-resorufin fluorescence, NADH, 16 min; bacterial (C. kluyveri) enzyme, not human; actives 0.69% (n = 190,000); inhibition, % at 20 µM;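 active means primary screen inhibition at 20 µM above a set limit, cut at about 50% in these data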;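 further: plate controls were DMSO with full reaction for no effect and wells lacking NADH for full effect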
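Test system: diaphorase enzyme from Clostridium kluyveri; amount: diaphorase at 0.14 U/mL in enzyme working solution; detection: fluorescence of resorufin formed from resazurin, Ex 544/Em 590 nm; times: reaction incubation of 16 min at room temperature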
Numbers without * were called inactive; . = not tested or not shown. Unless noted, no stated cut-off is given here; in the data, active means inhibition above about 50%; inactive means the rest.

SMILES	DTT redox prof	Lmaj promast	PfGluPho inh	G6PDH counter	Diaph act CS	Diaphorase inh
COC(=O)C1=C(C)N(CCc2cc(OC)c(OC)c(OC)c2)C(=O)N[C@H]1c1ccccc1	.	.	-3.3	.	.	.
Fc1ccc(OCCCCCN2CCCC2)cc1	-2.6	87.1*	13.6	-1.9	0.9	6.3
CC1CCCN(C(C(=O)NC2CCCCC2)c2cc3c(cc2[N+](=O)[O-])OCO3)C1 (stereo not given)	0.0	95.0*	-2.2	8.9	0.8	19.2
CCOC(=O)C(=CNc1cccnc1Oc1ccc(C)c2c1CCC2)C(=O)OCC	.	.	22.6	.	.	.
COc1cccc(C2C(C(=O)OCc3ccccc3)=C(C)Nc3ncnn32)c1OC (stereo not given)	-2.2	90.8*	17.6	-8.9	0.9	14.1
Cc1ccc(/C=N/Nc2cc(C)nc(NCc3ccccc3)n2)cc1	.	.	28.7	.	.	.
COc1ccccc1CNC(=O)/C=C/c1ccc(Br)o1	-0.7	2.1	53.2	2.7	0.9	7.9
O=C1c2cccc3c(N4CCCCC4)ccc(c23)C(=O)N1c1ccc(Cl)cn1	-2.1	2.9	.	.	.	.
COC(=O)CCN(C1CCCCC1)S(=O)(=O)c1ccc(S(=O)(=O)NC2CCCCC2)cc1	0.0	98.8*	2.6	11.9	0.8	22.8
COc1ccccc1-c1noc(CCC(=O)NC2CCCCC2)n1	.	.	9.3	.	.	.
COc1ccc(CNC(=O)C(c2ccncc2)N(C(=O)Cc2cccs2)c2ccccc2)cc1 (stereo not given)	0.0	7.8	-3.8	-4.6	0.9	12.8
O=C(/C=C1\NC2(CCCC2)Cc2ccccc21)C(=O)N/N=C/c1ccc(O)c(O)c1	-1.0	62.2*	13.6	-0.4	0.3	74.0*
CC(=O)Nc1ccc(CN2CCN(c3cccc(C(F)(F)F)c3)CC2)cc1	0.0	91.5*	11.1	-3.5	0.8	23.0
O=C(C(=O)N1CCN(c2cccc(Cl)c2)CC1)c1c[nH]c2ccccc12	-1.3	2.6	-13.0	2.2	0.6	36.6
C/C(CC1(O)C(=O)N(C)c2ccccc21)=N\O (stereo not given)	2.0	-8.2	3.1	3.5	0.9	10.7
CN(C)C(=S)Oc1ccccc1C1SCCS1	.	.	21.1	.	.	.
CNc1ncnc(Sc2nc(N)nc3nc[nH]c23)c1[N+](=O)[O-]	.	.	11.9	.	.	.
COc1ccc(C)c2sc(N(CCCN(C)C)C(=O)c3ccc(S(=O)(=O)N(C)C)cc3)nc12	-0.8	73.5*	-6.2	-2.5	1	4.6
COc1ccc(S(=O)(=O)N2CCN(C3CCCCCCC3)CC2)cc1	-2.7	72.9*	2.8	4.0	0.9	8.4
C/C(=N\Nc1nc2ccccc2[nH]1)c1ccc(N2CCOCC2)cc1	0.2	100.4*	-7.9	0.7	0.9	11.6
CCn1c(=O)n(CC)c2cc(S(=O)(=O)Nc3c(C)cccc3C)ccc21	-1.2	98.4*	-20.9	15.2	0.9	7.9
CC1(C(=O)OCC(=O)NCCNC(=O)COC(=O)C2(C)CC2(Cl)Cl)CC1(Cl)Cl (stereo not given)	.	.	5.6	.	.	.
CCC1(c2ccccc2)NC(=O)N(CC(=O)NCc2ccc(OC)cc2)C1=O (stereo not given)	.	.	6.7	.	.	.
CCN(CC)C(=O)c1sc(NC(=O)Cc2cccs2)c(C#N)c1C	2.1	-9.9	11.6	9.9	0.8	19.7
c1ccc(-c2nc3ccccn3c2NC2CCCC2)nc1	-0.1	100.3*	5.5	8.2	1.2	-16.3
CCN1CCN(CCC(=O)Nc2ccc(Br)c(C)c2)CC1	.	.	-12.5	.	.	.
O=C(Nc1ccc(OCC(F)(F)C(F)F)c(C(F)(F)F)c1)c1ccccc1O	2.4	100.5*	33.0	-26.7	0.8	19.6
Cc1cccc(C(=O)Nc2nnc(S(=O)(=O)N(C)Cc3ccco3)s2)c1	.	.	95.4*	.	.	.

Assay outcomes: PubChem BioAssay, several laboratories
